Experimental findings from paper PMC12518644 (Scientific Reports, 2025) are described below.

For the test, the system named is MDA-MB-231 BC cell line. The test is described as follows: MTT cytotoxicity assay on MDA-MB-231 breast cancer cells. The test is classed as cell-based. The conditions noted are these: Homo sapiens, MDA-MB-231, 48 h, read-out: IC50 Values, MDA-MB-231, MTT, 48 h. The essentials:
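Cells grown in DMEM with 10% FBS and 1% antibiotics (100 U/ml penicillin), seeded at 1.0 × 10^4 cells/well, and incubated 24 h at 37 °C under 5% CO2. Medium then replaced with test compound at 6.5, 12.5, 25 or 50 µM for 48 h. MTT (5 mg/mL solution) added for 4 h, formazan dissolved in DMSO, and absorbance read at 570 nm. IC50 derived from dose-response.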
For orientation: Tetrazolium assays rely on reduction of a dye to a coloured formazan, in cell work by metabolically active cells.

Turning to `Cc1ccc(S(=O)(=O)n2cc(/C=N/NC(=O)c3cccc4ccccc34)c3ccccc32)cc1` [Compound 5p, (E )-N’ -[(1-Tosyl-1 H -indol-3-yl)methylene]−1-naphthohydrazide], the IC50 – broadly, the midpoint of a concentration-inhibition curve – came to 18.1 ± 0.2 µM.
